DNMT1 block: inhibitors of human DNMT1. DNMT1 molecular beacon, Hinp1I cleavage, fluorescence. actives 0.83% (n = 360,000). inhibition (reported as % activation of signal), % at 10 µM; in the data active = inhibition above about 50%
DSG3 Ab inh: inhibitors of pemphigus antibody binding to human desmoglein-3; DSG3-coupled beads, scFv-anti-DSG3-GFP binding, flow cytometry; stronger effect = lower value; binding (percent of control), % at 10 µM; actives 0.48% (n = 310,000);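 active = binding more than 3 SD below its plate's average and above zero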;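 also: hits lower antibody fragment binding to DSG3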
MBD2 inh: inhibitors of human MBD2 binding to methylated oligonucleotide | TR-FRET | Q9UBB5 | inhibition, % at 4.4 µM | actives 0.31% (n = 370,000); in the data active = inhibition above about 13%
Target sequence (Q9UBB5 whole entry, looked up): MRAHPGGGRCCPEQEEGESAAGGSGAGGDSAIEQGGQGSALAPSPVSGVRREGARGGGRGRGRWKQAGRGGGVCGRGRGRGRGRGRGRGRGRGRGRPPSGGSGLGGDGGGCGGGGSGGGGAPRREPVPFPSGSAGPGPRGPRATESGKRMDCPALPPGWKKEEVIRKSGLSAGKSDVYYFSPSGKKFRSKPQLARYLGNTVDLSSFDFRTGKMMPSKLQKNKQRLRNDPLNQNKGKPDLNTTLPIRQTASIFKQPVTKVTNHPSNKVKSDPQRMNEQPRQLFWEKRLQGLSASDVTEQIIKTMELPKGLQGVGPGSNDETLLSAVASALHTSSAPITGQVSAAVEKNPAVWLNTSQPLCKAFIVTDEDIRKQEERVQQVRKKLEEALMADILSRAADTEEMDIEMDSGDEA
HCV NS3 hel inh: blocks Hepatitis C virus NS3 helicase unwinding; NS3 helicase DNA unwinding, Cy5 molecular beacon fluorescence; inhibition, % at 10.9 µM; actives 0.56% (n = 290,000); AID 1800;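 active = inhibition above the mean of all tested compounds plus 3 SD, set per campaign, cut at about 35% in these data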;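 also: 0% = DMSO wells and 100% = thioflavine S control wells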
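Measured by: Cy5 fluorescence, 0 and 60 min reads / Assay system: NS3 helicase fragment of HCV / Control set: low DMSO, high thioflavine S at 110 µM / Times: 1 h reaction at 25 °C, ATP-initiated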
UHRF1 binding: human UHRF1 methylated DNA binding inhibitors | Q96T88 | UHRF1 binding to methylated oligo, TR-FRET | inhibition, % at 4.4 µM | actives 0.75% (n = 370,000) | AID 687016; in the data active = inhibition above about 21%;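 also: UHRF1 SRA domain binding a hemimethylated CpG hairpin DNA probe; 0% = median of test compound wells and 100% = reference inhibitor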
SUMO1-SIM PPI: alters human SUMO1 binding to SIM partners; P63165; SUMO1 binding to a labelled peptide, TR-FRET, 1 h; inhibition, % at 20 µM; actives 0.33% (n = 360,000); in the data active = inhibition above about 37%
Target sequence (P63165 whole entry, looked up): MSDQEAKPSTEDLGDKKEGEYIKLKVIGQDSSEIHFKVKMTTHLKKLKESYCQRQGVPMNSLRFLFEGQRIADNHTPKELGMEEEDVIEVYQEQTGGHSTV
DNMT1 inh conf: DNMT1 inhibition confirmation, single concentration | inhibition, % at 10 µM | actives 8% (n = 2,300) | DNMT1 molecular beacon HinP1I cleavage, fluorescence | shares compounds with DNMT1 block;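 active = average inhibition of at least 30% in the single-concentration confirmation test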
Beacon interf: counter-screen for DNMT1 inhibitors: spectral interference. shares compounds with DNMT1 block. DNMT1 molecular beacon spectral interference counterscreen, fluorescence 485/520. activation (fluorescence interference), % at 10 µM. actives 1% (n = 2,300);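 active = activation of at least 30% at 10 µM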;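 also: DNMT1 catalytic domain with a HinP1I cleavage step and a FAM/dabcyl DNA beacon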
The depositor's hits bear a star. Shown are actives, neighbours in structure and some others; about 2.5% of the full set was active somewhere.

What do the screens show for `Cc1ccc(-n2nc(-c3ccco3)cc2C(=O)O)cc1`?
DNMT1 block: 156.3*; DSG3 Ab inh: 97.5; MBD2 inh: 10.1; HCV NS3 hel inh: 21.1; UHRF1 binding: 31.2*; SUMO1-SIM PPI: 25.0; DNMT1 inh conf: 15.5; Beacon interf: -1.1

How did O=C1C=C(OCCF)CC(c2ccccc2C(F)(F)F)O1 (stereo not drawn) do in these assays?
MBD2 inh: 1.1; UHRF1 binding: 2.0; SUMO1-SIM PPI: 0.9

How did CCN1C(=O)/C(=C/c2cn(-c3ccccc3)nc2-c2cccnc2)SC1=S do in these assays?
DNMT1 block: 61.0*; DSG3 Ab inh: 133.0; MBD2 inh: 0.1; UHRF1 binding: 2.2; SUMO1-SIM PPI: 2.2; DNMT1 inh conf: 3.7; Beacon interf: 1.1

What do the screens show for `Cc1ccc(S(=O)(=O)/N=C2\C=C(Nc3cccc(C(=O)O)c3)C(=O)c3ccccc32)c(C)c1`?
DNMT1 block: 43.4; DSG3 Ab inh: 90.2; MBD2 inh: -1.8; HCV NS3 hel inh: -1.7; UHRF1 binding: 1.9; SUMO1-SIM PPI: 33.3

Results for O=C1Cc2ccccc2C(=O)N1c1ccccc1 ?
DNMT1 block: -6.4; DSG3 Ab inh: 111.4; MBD2 inh: -4.1; HCV NS3 hel inh: 10.7; UHRF1 binding: 0.4; SUMO1-SIM PPI: -0.2

Results for NS(=O)(=O)c1ccc(CCNc2nc3c(-c4cccc(F)c4)nnn3c3ccccc23)cc1 ?
DNMT1 block: 72.2*; DSG3 Ab inh: 96.5; MBD2 inh: 1.2; HCV NS3 hel inh: 6.0; UHRF1 binding: -1.8; SUMO1-SIM PPI: -4.6; DNMT1 inh conf: 7.3; Beacon interf: -2.2

How did Nc1ccc2c(c1)[nH]c(=O)c1ccccc12 do in these assays?
DNMT1 block: 80.0*; MBD2 inh: 3.3; UHRF1 binding: -11.6; SUMO1-SIM PPI: -3.0; DNMT1 inh conf: 5.6; Beacon interf: 1.2

What do the screens show for `C/C(=N\NC(=O)c1ccc2c(c1)OCO2)c1ccc(O)cc1`?
DNMT1 block: 81.0*; DSG3 Ab inh: 96.4; MBD2 inh: -4.3; HCV NS3 hel inh: -11.0; UHRF1 binding: -3.1; SUMO1-SIM PPI: -5.6; DNMT1 inh conf: 25.9; Beacon interf: 4.4

What do the screens show for `Cn1ccnc1Sc1ccc(/C=N/NC(=O)c2ccccc2[N+](=O)[O-])cc1[N+](=O)[O-]`?
DNMT1 block: -0.4; MBD2 inh: -0.3; HCV NS3 hel inh: -0.7; UHRF1 binding: -3.0; SUMO1-SIM PPI: -14.2

What do the screens show for `O=C(Nc1cc(Cl)ccc1N1CCOCC1)c1ccncc1`?
DNMT1 block: 80.2*; DSG3 Ab inh: 96.4; MBD2 inh: 3.3; UHRF1 binding: 2.5; SUMO1-SIM PPI: 2.1; DNMT1 inh conf: 7.7; Beacon interf: 8.6

How did c1coc(-c2nc3ccccc3nc2-c2ccco2)c1 do in these assays?
DNMT1 block: 103.0*; DSG3 Ab inh: 103.1; MBD2 inh: 6.3; HCV NS3 hel inh: 32.9; UHRF1 binding: 53.1*; SUMO1-SIM PPI: 30.0; DNMT1 inh conf: 0.8; Beacon interf: 4.3

What do the screens show for `O=C(CSc1nnc2ccccn12)Nc1cccc(-c2nc3ccccc3s2)c1`?
DNMT1 block: 60.9*; DSG3 Ab inh: 97.5; MBD2 inh: 2.2; HCV NS3 hel inh: 6.2; UHRF1 binding: 0.2; SUMO1-SIM PPI: -2.0; DNMT1 inh conf: 0.9; Beacon interf: -7.4

What do the screens show for `Cc1ccc(NCc2nnc(SCC(=O)Nc3cc(C)on3)n2C)cc1`?
DNMT1 block: -1.7; MBD2 inh: 6.2; HCV NS3 hel inh: 0.2; UHRF1 binding: 2.2; SUMO1-SIM PPI: -1.3

What do the screens show for `Cc1c(C(=O)OCC(=O)N2CC(=O)Nc3ccccc32)oc2ccc(Br)cc12`?
DNMT1 block: 51.2*; DSG3 Ab inh: 92.6; MBD2 inh: 2.0; HCV NS3 hel inh: 3.8; UHRF1 binding: -1.5; SUMO1-SIM PPI: -1.1; DNMT1 inh conf: 1.0; Beacon interf: 1.5

What do the screens show for `CN(CC(=O)Nc1ccccc1Br)C(=O)CCCSc1nc2ccccc2[nH]1`?
DNMT1 block: -0.5; DSG3 Ab inh: 98.1; MBD2 inh: 6.5; UHRF1 binding: 5.0; SUMO1-SIM PPI: 2.0

What do the screens show for `O=C1C=C(O)CC(c2ccco2)C1` (stereo not drawn)?
DNMT1 block: 79.6*; DSG3 Ab inh: 113.5; MBD2 inh: 1.3; HCV NS3 hel inh: 25.5; UHRF1 binding: 35.6*; SUMO1-SIM PPI: 17.9; DNMT1 inh conf: 4.3; Beacon interf: 2.8

What do the screens show for `N#Cc1c2nc3ccccc3nc2n2cc(NC(=O)c3ccc(F)cc3)ccc12`?
DNMT1 block: 103.1*; DSG3 Ab inh: 67.8; MBD2 inh: -9.0; HCV NS3 hel inh: 13.7; UHRF1 binding: -5.1; SUMO1-SIM PPI: 22.7; DNMT1 inh conf: 3.2; Beacon interf: -6.4

What do the screens show for `COc1ccc(CNC(=O)Cc2cccs2)cc1OC`?
DNMT1 block: 16.4; DSG3 Ab inh: 100.3; MBD2 inh: -1.9; HCV NS3 hel inh: 6.2; UHRF1 binding: 4.6; SUMO1-SIM PPI: 2.1

How did Cc1ccc(C)c(SCC(=O)NC(=O)NC2CCCC2)c1 do in these assays?
DNMT1 block: 74.4*; DSG3 Ab inh: 102.4; MBD2 inh: -4.4; UHRF1 binding: -0.1; SUMO1-SIM PPI: -2.1; DNMT1 inh conf: 1.7; Beacon interf: 2.7

How did Cc1cc2oc(C(=O)NCCc3ccc(S(N)(=O)=O)cc3)c(C)c2cc1C do in these assays?
DNMT1 block: 79.3*; DSG3 Ab inh: 94.3; MBD2 inh: 0.7; HCV NS3 hel inh: 2.1; UHRF1 binding: 0.1; SUMO1-SIM PPI: 2.8; DNMT1 inh conf: 2.7; Beacon interf: 2.3

Results for O=C(Nc1cccc(Cl)c1)c1cc2c(=O)n3ccccc3nc2s1 ?
DNMT1 block: 62.3*; DSG3 Ab inh: 99.8; MBD2 inh: 1.7; HCV NS3 hel inh: -2.8; UHRF1 binding: 0.5; SUMO1-SIM PPI: 6.3; DNMT1 inh conf: 7.3; Beacon interf: 17.8

What do the screens show for `O=c1[nH]nnc2c1sc1nc(N3CCOCC3)c3c(c12)CCCC3`?
DNMT1 block: 94.6*; DSG3 Ab inh: 95.3; MBD2 inh: -3.8; UHRF1 binding: -0.8; SUMO1-SIM PPI: -0.6; DNMT1 inh conf: 6.6; Beacon interf: 9.9

What do the screens show for `C/C(=N\O)c1ccn(S(=O)(=O)c2ccc(Cl)cc2)c1`?
DNMT1 block: 0.8; DSG3 Ab inh: 104.6; MBD2 inh: -0.5; HCV NS3 hel inh: -14.2; UHRF1 binding: 3.6; SUMO1-SIM PPI: 2.1

Bioassay records from PubChem BioAssay.
